Measurements as given in ChEMBL document CHEMBL3244187, “Structure--activity relationships in cephalosporins prepared from penicillins. 2. Analogues of cephalexin substituted in the 3-methyl group” (J Med Chem, 1977).
In brackets after ≈: the same amount, converted by molar mass. Activity calls are given as the source filed them. No cut-off for these calls is given here.

Key:
Staphylococcus aureus [1] = test: Antibacterial activity against beta-lactamase producing benzylpenicillin-resistant Staphylococcus aureus Russell after 18 hrs by serial dilution method; assay type: functional
Outline: (§1)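 MICs by serial dilution on nutrient agar. Inoculum 0.001 mL of undiluted overnight broth culture. Plates incubated 18 h at 37 °C before reading. The S. aureus Russell strain produces β-lactamase and resists benzylpenicillin.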

Escherichia coli [2] = test: Antibacterial activity against Escherichia coli after 18 hrs by serial dilution method; assay type: functional
Outline: (§2)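 MICs by serial dilution on nutrient agar. Inoculum 0.001 mL of undiluted overnight broth culture. Plates incubated at 37 °C for 18 h before reading.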

Salmonella typhi = test: Antibacterial activity against Salmonella typhi after 18 hrs by serial dilution method; assay type: functional, Salmonella enterica subsp. enterica serovar Typhi; conditions: Salmonella enterica; outline: as §1
Shigella sonnei = test: Antibacterial activity against Shigella sonnei after 18 hrs by serial dilution method; assay type: functional; outline: as §2
Klebsiella aerogenes = test: Antibacterial activity against Klebsiella aerogenes after 18 hrs by serial dilution method; assay type: functional; outline: as §2
Proteus mirabilis [3] = test: Antibacterial activity against Proteus mirabilis after 18 hrs by serial dilution method; assay type: functional; outline: as §2
[4] = Drug level in mouse blood at 50 mg/kg, po after 15 mins by microbiological assay
[5] = Drug level in mouse blood at 50 mg/kg, po after 30 mins by microbiological assay; assay type: ADME, organism-based; design: dose 50 mg/kg, route oral; conditions: read-out: Drug uptake
Outline: (§3)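 Mice given a single 50 mg/kg dose by the route in the line. Groups of five killed at each time point and blood taken from the cut axilla, heparinized and stored at 4 °C. Blood assayed the same day by large-plate microbiological assay with Sarcina lutea NCTC 8340, overnight at 30 °C. Standards made in mouse blood, with pH 7.2 phosphate-buffered saline as diluent.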

[6] = Drug level in mouse blood at 50 mg/kg, po after 1 hr by microbiological assay; assay type: ADME, organism-based; design: dose 50 mg/kg, route oral; conditions: read-out: Drug uptake; outline: as §3
[7] = Drug level in mouse blood at 50 mg/kg, po after 2 hrs by microbiological assay; assay type: ADME, organism-based; design: dose 50 mg/kg, route oral; conditions: read-out: Drug uptake; outline: as §3
[8] = Drug level in mouse blood at 50 mg/kg, po after 4 hrs by microbiological assay; assay type: ADME, organism-based; design: dose 50 mg/kg, route oral; conditions: read-out: Drug uptake; outline: as §3
[9] = Drug level in mouse blood at 50 mg/kg, sc after 10 mins by microbiological assay; assay type: ADME, organism-based; design: dose 50 mg/kg, route subcutaneous; conditions: read-out: Drug uptake; outline: as §3
[10] = Drug level in mouse blood at 50 mg/kg, sc after 20 mins by microbiological assay; assay type: ADME, organism-based; design: dose 50 mg/kg, route subcutaneous; conditions: read-out: Drug uptake; outline: as §3
[11] = Drug level in mouse blood at 50 mg/kg, sc after 30 mins by microbiological assay; assay type: ADME, organism-based; design: dose 50 mg/kg, route subcutaneous; conditions: read-out: Drug uptake; outline: as §3
[12] = Drug level in mouse blood at 50 mg/kg, sc after 1 hr by microbiological assay; assay type: ADME, organism-based; design: dose 50 mg/kg, route subcutaneous; conditions: read-out: Drug uptake; outline: as §3
[13] = Drug level in mouse blood at 50 mg/kg, sc after 2 hrs by microbiological assay; assay type: ADME, organism-based; design: dose 50 mg/kg, route subcutaneous; conditions: read-out: Drug uptake; outline: as §3
[14] = Drug level in mouse blood at 50 mg/kg, sc after 4 hrs by microbiological assay; assay type: ADME, organism-based; design: dose 50 mg/kg, route subcutaneous; conditions: read-out: Drug uptake; outline: as §3
Staphylococcus aureus [15] = test: Antibacterial activity against Staphylococcus aureus Smith infected in sc dosed mouse administered 1 hr post infection; assay type: functional
Outline: (§4)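 Infected mice were treated subcutaneously or orally. Protection is expressed as CD50 in mg/kg, as the total dose given.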

Staphylococcus aureus [16] = test: Antibacterial activity against Staphylococcus aureus Smith infected in sc dosed mouse administered 1 hr and 5 hrs post infection; assay type: functional; outline: as §4
Escherichia coli [17] = test: Antibacterial activity against Escherichia coli 8 infected in sc dosed mouse administered 1 hr post infection; assay type: functional; outline: as §4
Escherichia coli [18] = test: Antibacterial activity against Escherichia coli 8 infected in sc dosed mouse administered 1 hr and 5 hrs post infection; assay type: functional; outline: as §4
Proteus mirabilis [19] = test: Antibacterial activity against Proteus mirabilis 13 infected in sc dosed mouse administered 1 hr post infection; assay type: functional; outline: as §4
Proteus mirabilis [20] = test: Antibacterial activity against Proteus mirabilis 13 infected in sc dosed mouse administered 1 hr and 5 hrs post infection; assay type: functional; outline: as §4
Staphylococcus aureus [21] = test: Antibacterial activity against Staphylococcus aureus Smith infected in po dosed mouse administered 1 hr post infection; assay type: functional; outline: as §4
Staphylococcus aureus [22] = test: Antibacterial activity against Staphylococcus aureus Smith infected in po dosed mouse administered 1 hr and 5 hrs post infection; assay type: functional; outline: as §4
Escherichia coli [23] = test: Antibacterial activity against Escherichia coli 8 infected in po dosed mouse administered 1 hr post infection; assay type: functional; outline: as §4
Escherichia coli [24] = test: Antibacterial activity against Escherichia coli 8 infected in po dosed mouse administered 1 hr and 5 hrs post infection; assay type: functional; outline: as §4
Staphylococcus aureus [25] = test: Antibacterial activity against Staphylococcus aureus Oxford after 18 hrs by serial dilution method; assay type: functional; outline: as §2
[26] = Drug level in mouse blood at 50 mg/kg, po after 10 mins by microbiological assay; assay type: ADME, organism-based; design: dose 50 mg/kg, route oral; conditions: read-out: Drug uptake; outline: as §3
[27] = Drug level in mouse blood at 50 mg/kg, po after 20 mins by microbiological assay; assay type: ADME, organism-based; design: dose 50 mg/kg, route oral; conditions: read-out: Drug uptake; outline: as §3
[28] = Drug level in mouse blood at 50 mg/kg, iv after 10 mins by microbiological assay; assay type: ADME, organism-based; design: dose 50 mg/kg, route intravenous; conditions: read-out: Drug uptake; outline: as §3
[29] = Drug level in mouse blood at 50 mg/kg, iv after 20 mins by microbiological assay; assay type: ADME, organism-based; design: dose 50 mg/kg, route intravenous; conditions: read-out: Drug uptake; outline: as §3
[30] = Drug level in mouse blood at 50 mg/kg, iv after 30 mins by microbiological assay; assay type: ADME, organism-based; design: dose 50 mg/kg, route intravenous; conditions: read-out: Drug uptake; outline: as §3
[31] = Drug level in mouse blood at 50 mg/kg, iv after 1 hr by microbiological assay; assay type: ADME, organism-based; design: dose 50 mg/kg, route intravenous; conditions: read-out: Drug uptake; outline: as §3
[32] = Drug level in mouse blood at 50 mg/kg, iv after 2 hrs by microbiological assay; assay type: ADME, organism-based; design: dose 50 mg/kg, route intravenous; conditions: read-out: Drug uptake; outline: as §3
[33] = Drug level in mouse blood at 50 mg/kg, iv after 4 hrs by microbiological assay; assay type: ADME, organism-based; design: dose 50 mg/kg, route intravenous; conditions: read-out: Drug uptake; outline: as §3
[34] = Drug metabolism in mouse assessed as metabolite level in urine by Sarcina lutea antibacterial assay; assay type: ADME
Outline: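 Urine from dosed mice run on paper strip chromatography in butanol-ethanol-water (4:1:5). Active zones located on agar plates seeded with Sarcina lutea.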

Pseudomonas aeruginosa = test: Antibacterial activity against cephalosporin-resistant Pseudomonas aeruginosa after 18 hrs by serial dilution method; assay type: functional, organism-based; outline: as §1
Morganella morganii = test: Antibacterial activity against cephalosporin-resistant Proteus morganii after 18 hrs by serial dilution method; assay type: functional, organism-based; outline: as §1
Enterobacter cloacae = test: Antibacterial activity against cephalosporin-resistant Enterobacter cloacae after 18 hrs by serial dilution method; assay type: functional, organism-based; outline: as §1

Row | SMILES | MIC (Klebsiella aerogenes) [µg/mL] | concentration at 0.5 h [5] [ng/mL] | concentration at 1 h [6] [ng/mL] | concentration at 2 h [7] [ng/mL] | concentration at 4 h [8] [ng/mL] | concentration at 10 min [9] [µg/mL] | concentration at 20 min [10] [µg/mL] | concentration at 0.5 h [11] [ng/mL] | concentration at 1 h [12] [ng/mL] | concentration at 2 h [13] [ng/mL] | concentration at 4 h [14] [ng/mL] | CD50 (Staphylococcus aureus [15]) [mg/kg] | CD50 (Staphylococcus aureus [16]) [mg/kg] | CD50 (Escherichia coli [17]) [mg/kg] | CD50 (Escherichia coli [18]) [mg/kg] | CD50 (Proteus mirabilis [19]) [mg/kg] | CD50 (Proteus mirabilis [20]) [mg/kg] | CD50 (Staphylococcus aureus [21]) [mg/kg] | CD50 (Staphylococcus aureus [22]) [mg/kg] | CD50 (Escherichia coli [23]) [mg/kg] | further results
1 | CC1=C(C(=O)O)N2C(=O)[C@@H](NC(=O)[C@H](N)c3ccccc3)[C@H]2SC1 [CEPHALEXIN ANHYDROUS] | 5 (≈ 14.4 µM) | 21700 | 8300 | 2500 | 560 | 27 | 20.5 | 13300 | 3000 | 420 | < 150 | 0.46 | 1 | 7.4 | 17 | 64 | 84 | 0.25 | 0.38 | 8.5 | MIC (Staphylococcus aureus [1]): 5 µg/mL (≈ 14.4 µM); MIC (Escherichia coli [2]): 12.5 µg/mL (≈ 36 µM); MIC (Salmonella typhi): 5 µg/mL (≈ 14.4 µM); MIC (Shigella sonnei): 5 µg/mL (≈ 14.4 µM); MIC (Proteus mirabilis [3]): 12.5 µg/mL (≈ 36 µM); concentration at 0.25 h [4]: 23900 ng/mL; CD50 (Escherichia coli [24]): 17 mg/kg; MIC (Staphylococcus aureus [25]): 1.25 µg/mL (≈ 3.6 µM)
2 | N[C@@H](C(=O)N[C@@H]1C(=O)N2C(C(=O)O)=C(Cc3ccc(C(=O)O)cc3)CS[C@H]12)c1ccccc1 | 2.5 (≈ 5.35 µM) | 1600 | 2400 | 2300 | 1900 | 75.2 | 87.4 | 68800 | 48000 | 22000 | 9300 | 1.25 | 1.8 | 130 | 60 | 14 | 19 | 17 | 28 | >1000 | concentration at 10 min [26]: < 1000 ng/mL; concentration at 20 min [27]: < 1000 ng/mL; concentration at 10 min [28]: 70.3 µg/mL; concentration at 20 min [29]: 48200 ng/mL; concentration at 0.5 h [30]: 39200 ng/mL; concentration at 1 h [31]: 25400 ng/mL; concentration at 2 h [32]: 4500 ng/mL; concentration at 4 h [33]: 2400 ng/mL; CD50 (Escherichia coli [24]): 2000 mg/kg; Drug metabolism [34]: metabolite_detected; Activity (Pseudomonas aeruginosa): inactive; Activity (Morganella morganii): inactive; Activity (Enterobacter cloacae): inactive
